The record followed here is ChEMBL document CHEMBL1142327, “2-Amino-N-pyrimidin-4-ylacetamides as A2A receptor antagonists: 2. Reduction of hERG activity, observed species selectivity, and structure-activity relationships” (J Med Chem, 2008).

pIC50, pKi: −log10 of the molar value. Activity calls are given as the source filed them. The rule behind the calls is not given here.

In general, pIC50 refers to the negative decadic logarithm of the IC50, by convention in mol/L. Lower therefore signals a large IC50. As a reminder, the pKi is the Ki on a negative log10 scale, so that one unit is a factor of ten.

In data set [1] the target is Voltage-gated inwardly rectifying potassium channel KCNH2 (Homo sapiens, UniProt Q12809). Briefly: Inhibition of human ERG potassium current expressed in HEK293 cells by patch-clamp technique. (In patch-clamp work, channel activity is measured electrically.)
Sequence of Voltage-gated inwardly rectifying potassium channel KCNH2 (Q12809 whole entry): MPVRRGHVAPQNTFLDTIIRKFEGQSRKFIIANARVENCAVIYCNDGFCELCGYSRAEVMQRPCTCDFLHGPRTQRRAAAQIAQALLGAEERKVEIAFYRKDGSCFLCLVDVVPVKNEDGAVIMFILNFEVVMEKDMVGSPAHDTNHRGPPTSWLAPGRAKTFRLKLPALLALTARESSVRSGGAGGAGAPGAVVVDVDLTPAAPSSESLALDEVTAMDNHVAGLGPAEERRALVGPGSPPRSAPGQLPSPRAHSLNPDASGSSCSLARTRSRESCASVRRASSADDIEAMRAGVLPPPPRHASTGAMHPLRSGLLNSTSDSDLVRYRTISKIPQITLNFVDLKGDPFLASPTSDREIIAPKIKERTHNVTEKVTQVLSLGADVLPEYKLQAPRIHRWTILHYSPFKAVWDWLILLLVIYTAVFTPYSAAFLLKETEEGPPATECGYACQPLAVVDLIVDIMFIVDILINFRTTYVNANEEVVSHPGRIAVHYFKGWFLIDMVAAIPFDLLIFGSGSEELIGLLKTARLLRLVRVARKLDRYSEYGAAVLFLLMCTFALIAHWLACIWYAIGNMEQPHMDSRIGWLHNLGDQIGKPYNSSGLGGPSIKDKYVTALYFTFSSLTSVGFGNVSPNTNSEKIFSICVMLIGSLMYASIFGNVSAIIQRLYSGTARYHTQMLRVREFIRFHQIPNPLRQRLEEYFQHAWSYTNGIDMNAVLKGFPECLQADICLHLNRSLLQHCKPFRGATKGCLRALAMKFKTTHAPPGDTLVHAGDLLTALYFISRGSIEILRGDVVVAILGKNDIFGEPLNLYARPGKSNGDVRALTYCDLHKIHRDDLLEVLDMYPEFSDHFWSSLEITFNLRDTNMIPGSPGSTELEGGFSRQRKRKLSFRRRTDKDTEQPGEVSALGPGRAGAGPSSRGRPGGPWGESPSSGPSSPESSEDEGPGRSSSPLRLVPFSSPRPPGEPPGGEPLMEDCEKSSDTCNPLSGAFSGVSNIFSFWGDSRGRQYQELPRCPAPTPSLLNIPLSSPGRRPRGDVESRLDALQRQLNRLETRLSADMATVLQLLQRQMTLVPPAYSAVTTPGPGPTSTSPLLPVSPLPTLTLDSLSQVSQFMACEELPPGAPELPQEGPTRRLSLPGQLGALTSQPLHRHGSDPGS
The target of another data set is Cytochrome P450 2D6 (Homo sapiens, UniProt P10635). Briefly: Inhibition of CYP2D6. The data set is classed as ADME.
Sequence of Cytochrome P450 2D6 (P10635 whole entry): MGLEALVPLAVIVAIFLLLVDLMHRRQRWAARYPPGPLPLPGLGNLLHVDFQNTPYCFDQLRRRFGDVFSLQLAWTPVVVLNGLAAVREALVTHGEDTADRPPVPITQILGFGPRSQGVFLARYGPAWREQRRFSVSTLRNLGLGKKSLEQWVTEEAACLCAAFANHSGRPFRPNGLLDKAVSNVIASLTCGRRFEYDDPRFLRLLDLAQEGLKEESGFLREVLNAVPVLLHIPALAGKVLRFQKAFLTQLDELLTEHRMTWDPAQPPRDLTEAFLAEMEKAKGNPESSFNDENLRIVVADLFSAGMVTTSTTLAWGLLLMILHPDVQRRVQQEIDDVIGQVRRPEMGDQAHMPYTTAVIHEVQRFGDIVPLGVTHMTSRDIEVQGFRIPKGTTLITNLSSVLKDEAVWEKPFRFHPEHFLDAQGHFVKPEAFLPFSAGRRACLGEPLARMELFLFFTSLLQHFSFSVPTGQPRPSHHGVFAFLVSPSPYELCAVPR
The target in another data set is Cytochrome P450 3A4 (Homo sapiens, UniProt P08684). Briefly: Inhibition of CYP3A4. The data set is classed as ADME.
Sequence of Cytochrome P450 3A4 (P08684 whole entry): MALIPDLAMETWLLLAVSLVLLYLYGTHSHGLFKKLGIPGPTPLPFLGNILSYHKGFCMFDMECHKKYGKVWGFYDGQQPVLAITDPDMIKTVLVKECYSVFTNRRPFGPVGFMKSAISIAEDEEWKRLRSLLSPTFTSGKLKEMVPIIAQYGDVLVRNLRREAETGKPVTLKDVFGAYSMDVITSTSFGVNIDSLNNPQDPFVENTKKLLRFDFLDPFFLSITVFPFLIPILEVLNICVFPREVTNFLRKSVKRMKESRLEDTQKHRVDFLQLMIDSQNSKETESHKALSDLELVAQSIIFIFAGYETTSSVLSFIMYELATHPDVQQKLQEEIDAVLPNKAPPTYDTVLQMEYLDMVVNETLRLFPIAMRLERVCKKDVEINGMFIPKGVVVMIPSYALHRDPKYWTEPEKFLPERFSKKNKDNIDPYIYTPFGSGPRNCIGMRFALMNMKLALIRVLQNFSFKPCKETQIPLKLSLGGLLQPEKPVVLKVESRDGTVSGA
The target of data set [2] is Adenosine receptor A2a (Rattus norvegicus, UniProt P30543). Briefly: Displacement of [3H]-ZM 241385 from rat adenosine A2A receptor expressed in CHO cell membrane. The data set is classed as cell membranes.
Sequence of Adenosine receptor A2a (Rattus norvegicus, UniProt P30543) (P30543 whole entry): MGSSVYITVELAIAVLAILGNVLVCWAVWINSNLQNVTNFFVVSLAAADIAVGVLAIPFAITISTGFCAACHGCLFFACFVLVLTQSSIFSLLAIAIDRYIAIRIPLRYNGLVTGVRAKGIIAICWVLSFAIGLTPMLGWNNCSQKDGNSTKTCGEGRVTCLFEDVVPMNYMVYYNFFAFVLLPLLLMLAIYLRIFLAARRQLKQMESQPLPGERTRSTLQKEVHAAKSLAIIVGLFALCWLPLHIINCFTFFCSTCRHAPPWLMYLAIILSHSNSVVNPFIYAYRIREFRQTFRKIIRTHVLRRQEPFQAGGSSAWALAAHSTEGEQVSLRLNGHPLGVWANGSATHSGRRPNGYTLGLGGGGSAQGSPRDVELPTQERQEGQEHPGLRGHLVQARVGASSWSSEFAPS
The species named for the next data set is Homo sapiens. Briefly: Selectivity ratio of Ki for human adenosine A1 receptor to Ki for human adenosine A2A receptor. Summed up:
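Stably transfected Flp-In HEK293 membranes with human A1 or A2A receptors (1–2 µg protein) were preincubated 30 min at room temp with adenosine deaminase. They were then incubated 90 min with competitor and 1.0 nM [3H]-DPCPX (A1) or 2.0 nM [3H]-ZM241385 (A2A). Nonspecific binding used 1 µM DPCPX or CGS15943. Filtration and scintillation counting followed. […] Ratio is A1 Ki/A2A Ki.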

The subject of the next data set is Rattus norvegicus. Briefly: Effect on haloperidol-induced catalepsy in Wistar rat at 30 mg/kg, po after 2 hrs. The class given is functional, organism-based. Further details: dose 30 mg/kg. Summed up:
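Male Wistar rats, ∼220 g, habituated 1 week, 24 per experiment. Oral dose of 30 mg/kg in 5% cremophor/sterile water (5 mL/kg) 2 h before testing, haloperidol 1.5 mg/kg ip 1 h before. Bar test: forepaws placed on 8.0 cm bar, three 30 s trials 3 min apart. Descent latency averaged per rat and compared with vehicle, p < 0.05.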

The target of a further data set is T1, Adenosine receptor A1 (Homo sapiens, UniProt P30542).
T1 sequence (P30542 whole entry): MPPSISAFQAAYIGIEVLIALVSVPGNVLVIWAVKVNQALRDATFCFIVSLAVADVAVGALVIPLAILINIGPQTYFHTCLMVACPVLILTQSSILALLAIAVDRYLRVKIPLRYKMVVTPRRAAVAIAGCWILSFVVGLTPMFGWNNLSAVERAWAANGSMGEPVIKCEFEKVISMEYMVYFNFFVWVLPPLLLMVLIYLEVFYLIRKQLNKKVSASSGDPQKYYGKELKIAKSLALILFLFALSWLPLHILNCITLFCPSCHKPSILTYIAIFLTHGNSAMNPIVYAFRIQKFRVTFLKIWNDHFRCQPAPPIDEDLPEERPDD
Briefly: Displacement of [3H]-DPCPX from human adenosine A1 receptor expressed in HEK293 cell membrane. The class given is cell membranes. Summed up: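 Flp-In HEK293 cell line stably expressing the human receptor, crude membranes used at 1–2 µg protein. Pre-incubated 30 min at room temperature with 10 µg/mL adenosine deaminase. Then incubated 90 min with 1.0 nM [3H]-DPCPX and graded competitor in 50 mM Tris-HCl pH 7.4, 1 mM EDTA, 10 mM MgCl2. Nonspecific binding defined with 1 µM DPCPX. Separated by filtration on GF/C, counted by scintillation. Ki from IC50 via Cheng-Prusoff. Mean of at least two runs.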
(Displacement assays read how much labelled ligand stays bound in the presence of the test substance.)

The nature of data set [3]: Drug level in Wistar rat brain at 30 mg/kg, po after 2 hrs. The class given is ADME, organism-based. Further details: dose 30 mg/kg, route oral. As to conditions: read-out: Drug uptake. Summed up:
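Male Wistar rats, ∼220 g. Oral dose of 30 mg/kg in 5% cremophor in sterile water (5 mL/kg), with haloperidol 1.5 mg/kg ip 1 h before the bar test. Brain collected 2 h after dosing. Half-brain homogenates centrifuged, supernatant analysed by LC-MS/MS (positive ESI, MRM). Quantified against brain-matrix calibration standards by internal-standard peak-area ratio on a 1/x-weighted linear curve.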

Data set [4] has as its target Adenosine receptor A2a (Homo sapiens, UniProt P29274). Briefly: Displacement of [3H]-ZM 241385 from human adenosine A2A receptor expressed in HEK293 cell membrane. The data set is classed as cell membranes.

Sequence of Adenosine receptor A2a (Homo sapiens, UniProt P29274) (P29274 whole entry): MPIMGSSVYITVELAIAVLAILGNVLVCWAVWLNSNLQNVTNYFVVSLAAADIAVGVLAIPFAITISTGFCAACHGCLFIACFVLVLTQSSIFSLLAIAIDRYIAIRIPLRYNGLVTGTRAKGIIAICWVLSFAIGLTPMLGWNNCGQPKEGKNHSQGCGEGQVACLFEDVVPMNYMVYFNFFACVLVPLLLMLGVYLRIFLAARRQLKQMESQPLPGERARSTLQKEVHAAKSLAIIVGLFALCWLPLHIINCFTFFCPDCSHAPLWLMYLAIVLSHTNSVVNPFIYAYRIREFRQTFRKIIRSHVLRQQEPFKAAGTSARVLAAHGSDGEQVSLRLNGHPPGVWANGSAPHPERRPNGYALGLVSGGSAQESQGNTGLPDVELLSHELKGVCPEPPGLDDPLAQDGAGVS

`Cc1cc(C)n(-c2cc(NC(=O)CN3CCN(C)CC3)nc(-c3ccc(C)o3)n2)n1` showed a pIC50 in [1] of 6.02. Moreover, the Inhibition result at Cytochrome P450 2D6 and at Cytochrome P450 3A4 was “Not Active” in each case. The compound further showed a pKi at Adenosine receptor A2a [2] of 6.88. Further, the Ratio Ki in the data set filed under Homo sapiens came out at 71.
In data set [1], `Cc1cc(C)n(-c2cc(NC(=O)CCN3CC[C@H](N(C)C)C3)nc(-c3ccc(C)o3)n2)n1` gave a pIC50 of 5.64. The pKi on Adenosine receptor A2a [2] was 7.39; on Adenosine receptor A1, 6.20; at Adenosine receptor A2a [4] it was 8.62. The result with Rattus norvegicus was Active. Also, in the data set filed under Homo sapiens, the Ratio Ki amounted to 263. In [3], the concentration at 2 h was 250 ng/g.
For `CCN[C@@H]1CCN(CC(=O)Nc2cc(-n3nc(C)cc3C)nc(-c3ccc(C)o3)n2)C1`, in the data set filed under Homo sapiens, the Ratio Ki is 71. Also, the pKi is 6.57 on Adenosine receptor A1 and 8.42 on Adenosine receptor A2a [4].
For `Cc1cc(C)n(-c2cc(NC(=O)CN3CCCC3)nc(-c3ccc(C)o3)n2)n1` the same measures were 40, 6.46 and 8.07.
On to `Cc1cc(C)n(-c2cc(NC(=O)CN3CC[C@H](N(C)C)C3)nc(-c3ccc(C)o3)n2)n1`, for which the pIC50 in data set [1] was 6.22. In addition, the negative-log Ki (pKi) on Adenosine receptor A2a [2] is 6.80; at Adenosine receptor A1, 6.03; on Adenosine receptor A2a [4], 8.43. Besides, in the data set with Rattus norvegicus, the outcome was Active. For the same compound, the Ratio Ki in the data set filed under Homo sapiens came to 254. For the same compound, the concentration at 2 h in data set [3] was 1900 ng/g.
`Cc1cc(C)n(-c2cc(NC(=O)CN3CCOCC3)nc(-c3ccc(C)o3)n2)n1`: the pKi at Adenosine receptor A2a [2] was 6.37; at Adenosine receptor A1 it was 6.30; at Adenosine receptor A2a [4] it was 8.24. For the same compound, the Ratio Ki in the data set filed under Homo sapiens turned out to be 88.
Regarding `Cc1cc(C)n(-c2cc(NC(=O)CN3CC[C@@H](CN(C)C)C3)nc(-c3ccc(C)o3)n2)n1`, the pKi at Adenosine receptor A2a [2] was 7.56; at Adenosine receptor A1, 6.66; on Adenosine receptor A2a [4], 8.68.
For `Cc1cc(C)n(-c2cc(NC(=O)CN3CC[C@@H](N(C)C)C3)nc(-c3ccc(C)o3)n2)n1`, the Ratio Ki in the data set filed under Homo sapiens is 66. Moreover, the pKi is 6.58 on Adenosine receptor A1 and 8.40 on Adenosine receptor A2a [4].
For the compound `Cc1cc(C)n(-c2cc(NC(=O)CN3CCCOCC3)nc(-c3ccc(C)o3)n2)n1`, the pKi on Adenosine receptor A2a [2] is 6.64; at Adenosine receptor A1, 6.20; on Adenosine receptor A2a [4] it was 8.22. In the data set listed under Homo sapiens, the Ratio Ki turned out to be 105.
With `Cc1cc(C)n(-c2cc(NC(=O)CN3CC[C@H](CN(C)C)C3)nc(-c3ccc(C)o3)n2)n1`, the pKi is 7.47 on Adenosine receptor A2a [2], 6.26 on Adenosine receptor A1 and 7.96 at Adenosine receptor A2a [4].
`Cc1cc(C)n(-c2cc(NC(=O)CC3CCN(C)CC3)nc(-c3ccc(C)o3)n2)n1`: the pKi on Adenosine receptor A2a [2] was 6.99; at Adenosine receptor A1, 5.99; on Adenosine receptor A2a [4] it was 8.27.
`CCN[C@H]1CCN(CC(=O)Nc2cc(-n3nc(C)cc3C)nc(-c3ccc(C)o3)n2)C1`: the pIC50 in data set [1] was 6.38. In addition, the negative logarithm of the Ki (pKi) at Adenosine receptor A2a [2] was 7.43; on Adenosine receptor A1, 6.43; at Adenosine receptor A2a [4], 8.60. For the same compound, the Ratio Ki in the data set filed under Homo sapiens is 148.
`CCN1CCN(CC(=O)Nc2cc(-n3nc(C)cc3C)nc(-c3ccc(C)o3)n2)CC1`: the pKi on Adenosine receptor A2a [2] was 6.57; at Adenosine receptor A1 it was 5.73; on Adenosine receptor A2a [4], 7.96. Further, the Ratio Ki in the data set listed under Homo sapiens amounted to 171.
As to `CC(=O)N1CCN(CC(=O)Nc2cc(-n3nc(C)cc3C)nc(-c3ccc(C)o3)n2)CC1`, the pKi at Adenosine receptor A2a [2] is 6.77; on Adenosine receptor A1 it was 6.27; on Adenosine receptor A2a [4] it was 8.44. The Ratio Ki in the data set listed under Homo sapiens was 150.
For `COC1CCN(CC(=O)Nc2cc(-n3nc(C)cc3C)nc(-c3ccc(C)o3)n2)CC1` the same measures were 5.80, 5.92, 7.82 and 81.
For `Cc1cc(C)n(-c2cc(NC(=O)CN3CCC[C@@H](CN(C)C)C3)nc(-c3ccc(C)o3)n2)n1` the same measures were 7.85, 7.15, 8.82 and 47.
With `Cc1cc(C)n(-c2cc(NC(=O)CN3CCCN(C)CC3)nc(-c3ccc(C)o3)n2)n1`, in data set [1], the pIC50 was 6.55. Also, the pKi at Adenosine receptor A2a [2] was 7.33; at Adenosine receptor A1, 5.68; at Adenosine receptor A2a [4] it was 8.00. The Ratio Ki in the data set listed under Homo sapiens is 210.
In the case of `Cc1cc(C)n(-c2cc(NC(=O)CN3CC[C@H](OC(C)C)C3)nc(-c3ccc(C)o3)n2)n1`, the Ratio Ki in the data set listed under Homo sapiens was 27. Further, the pKi at Adenosine receptor A1 was 5.64; at Adenosine receptor A2a [4], 7.07.
With `Cc1cc(C)n(-c2cc(NC(=O)CCN(C)C)nc(-c3ccc(C)o3)n2)n1`, the pKi at Adenosine receptor A2a [2] is 7.37; on Adenosine receptor A1, 6.68; at Adenosine receptor A2a [4], 8.68.
As to `CCN(CC)[C@H]1CCN(CC(=O)Nc2cc(-n3nc(C)cc3C)nc(-c3ccc(C)o3)n2)C1`, the values for the pKi on Adenosine receptor A2a [2], at Adenosine receptor A1 and at Adenosine receptor A2a [4] were 6.81, 5.59 and 8.36, respectively. In addition, in the data set filed under Homo sapiens, the Ratio Ki amounted to 591.
For `Cc1cc(C)n(-c2cc(NC(=O)CN3CCC[C@H](CN(C)C)C3)nc(-c3ccc(C)o3)n2)n1` the same measures were 7.06, 6.05, 8.00 and 89.
`Cc1cc(C)n(-c2cc(NC(=O)CN3CCC(CN(C)C)CC3)nc(-c3ccc(C)o3)n2)n1` gave a pIC50 in [1] of 5.78. In addition, the pKi on Adenosine receptor A2a [2] was 7.60; at Adenosine receptor A1, 6.42; at Adenosine receptor A2a [4], 8.54. For the same compound, the Ratio Ki in the data set filed under Homo sapiens worked out at 131.
